This is an account of results in ChEMBL document CHEMBL1151773, “Synthesis and biological evaluation of amide derivatives of (5,6-dimethoxy-2,3-dihydro-1H-inden-1-yl)acetic acid as anti-inflammatory agents with reduced gastrointestinal ulcerogenecity” (Eur J Med Chem, 2008).

The test system of series [1] is Rattus norvegicus. Kind of series: Antipyretic activity in Wistar rat assessed as change in LPS-induced rectal temperature at 10 mg/kg, po administered 30 mins before LPS challenge after 3 hrs. Type of series: functional. An outline of the steps: (§1)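 Adult female Wistar rats, 170±20 g, fasted 24 h, dosed orally at 09:00; 30 min later E. coli 0111:B4 phenol-extracted LPS in apyrogenic saline given i.p. Rectal temperature by telethermometer probe just before and 1–7 h hourly after LPS; temperature index calculated from these readings. n = 6.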

For series [2], the system named is Rattus norvegicus. Kind of series: Antiarthritic activity in Albino rat assessed as inhibition of Freund's complete adjuvant-induced paw volume at 10 mg/kg, po administered for 14 days daily once starting a day before adjuvant challenge measured on day 3. Type of series: functional. An outline of the steps: (§2)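 Female albino rats, 160±10 g, six per group, dosed orally once daily for 14 days starting the day before 0.1 ml Freund's complete adjuvant into the right hind paw subplantar surface. Both hind paw volumes, measured up to a mark at the lateral malleolus, taken before and daily after adjuvant.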

Series [3] has as its system Rattus norvegicus. Nature of the series: Antiinflammatory activity in Wistar rat assessed as inhibition of carrageenan-induced hind paw edema volume at 10 mg/kg, po administered 60 mins before carrageenan challenge after 1 hr relative to control. Type of series: functional. In short, it runs like this:
(§3)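 Female Wistar rats (170± 20 g), fasted overnight, n=6 per group; dosed orally, then 0.1 ml of 1% carrageenan injected subplantar into right hind paw 1 h later.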
(In general: The carrageenan paw model is a standard test of acute inflammation.)

In series [4] the test system is Rattus norvegicus. Nature of the series: Antiinflammatory activity in Wistar rat assessed as inhibition of carrageenan-induced hind paw edema volume at 10 mg/kg, po administered 60 mins before carrageenan challenge after 24 hrs relative to control. Type of series: functional.
For series [5], the system named is Rattus norvegicus. Nature of the series: Antiarthritic activity in Albino rat assessed as inhibition of Freund's complete adjuvant-induced paw volume at 10 mg/kg, po administered for 14 days daily once starting a day before adjuvant challenge measured on day 13. Type of series: functional. In short, it runs like this: as §2
In series [6] the test system is Rattus norvegicus. Kind of series: Antipyretic activity in Wistar rat assessed as change in LPS-induced rectal temperature at 10 mg/kg, po administered 30 mins before LPS challenge after 2 hrs. It is filed as functional. In short, it runs like this: as §1
Series [7] concerns Rattus norvegicus. Kind of series: Antiarthritic activity in Albino rat assessed as inhibition of Freund's complete adjuvant-induced paw volume at 10 mg/kg, po administered for 14 days daily once starting a day before adjuvant challenge measured on day 8. It is filed as functional. An outline of the steps: as §2
The test system of series [8] is Rattus norvegicus. Kind of series: Antipyretic activity in Wistar rat assessed as change in LPS-induced rectal temperature at 10 mg/kg, po administered 30 mins before LPS challenge after 4 hrs. Type of series: functional. An outline of the steps:
as §1

For series [9], the species on record is Rattus norvegicus. Nature of the series: animal or person. As to conditions: Wistar, po, read-out: INH.
For series [10], the system named is Rattus norvegicus. Kind of series: Antipyretic activity in Wistar rat assessed as change in LPS-induced rectal temperature at 10 mg/kg, po administered 30 mins before LPS challenge after 1 hr. Type of series: functional. An outline of the steps:
as §1

Series [11] concerns Mus musculus. Nature of the series: Analgesic activity in Swiss albino mouse assessed as inhibition of acetic acid-induced writhing at 10 mg/kg, po administered 60 mins before acetic acid challenge after 5 to 15 mins relative to control. Type of series: functional. In short, it runs like this:
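Female Swiss albino mice, 20±5 g, fasted overnight with free water access, dosed orally; 1 h later injected i.p. with 1% v/v acetic acid at 0.1 ml/10 g. Writhes (full hind-limb extension) counted for 15 min, starting 5 min after injection; only animals giving 20 or more writhes used. % inhibition = 100(1−Wt/Wc) vs control group mean; six animals per group.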
Background: An intraperitoneal irritant provokes the stretching counted in writhing tests.

The subject of series [12] is Rattus norvegicus. Nature of the series: Antiinflammatory activity in Wistar rat assessed as inhibition of carrageenan-induced hind paw edema volume at 10 mg/kg, po administered 60 mins before carrageenan challenge after 3 hrs relative to control. Type of series: functional. In short, it runs like this:
as §3

The subject of series [13] is Rattus norvegicus. Kind of series: Antiarthritic activity in Freund's complete adjuvant challenged Albino rat model assessed as change in body weight at 10 mg/kg, po administered for 14 days daily once starting a day before adjuvant challenge. Type of series: functional. The settings on record: 336 h, read-out: INH.
Series [14] concerns Rattus norvegicus. Kind of series: Gastrointestinal toxicity in Wistar rat assessed as ulcer index at 1 mg/kg, po after 14 days. It is filed as organism-based. Details: route oral. As to conditions: in vivo, 336 h. An outline of the steps: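 Gastric mucosa examined for ulceration at post-mortem of female albino rats sacrificed at the end of the 14-day once-daily oral dosing in the Freund's adjuvant arthritis study; ulcer index scored per animal. Mean ± SEM, n = 6.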

In series [15] the test system is Rattus norvegicus. Kind of series: Gastrointestinal toxicity in Wistar rat assessed as ulcer index at 30 mg/kg, po after 6 hrs. It is filed as organism-based. Details: dose 30 mg/kg, route oral. The settings on record: in vivo. An outline of the steps: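 Female Wistar rats, 175±25 g, fasted 24 h, dosed orally once; sacrificed 6 h later by cervical dislocation. Stomach opened along greater curvature, saline-washed, mucosa inspected with a hand lens. Lesions graded I (edema/hyperemia/petechiae), II (hemorrhagic lesions with small erosions), III (deep ulcers); UI = nI + 2nII + 3nIII. Mean ± SEM, n = 6.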

Series [16] relates to Rattus norvegicus. Kind of series: Antipyretic activity in Wistar rat assessed as change in LPS-induced rectal temperature at 10 mg/kg, po administered 30 mins before LPS challenge after 6 hrs. It is filed as functional. An outline of the steps:
as §1

For series [17], the system named is Rattus norvegicus. Nature of the series: Antiinflammatory activity in Wistar rat assessed as inhibition of carrageenan-induced hind paw edema volume at 10 mg/kg, po administered 60 mins before carrageenan challenge after 6 hrs relative to control. Type of series: functional.
Series [18] concerns Rattus norvegicus. Nature of the series: Antiinflammatory activity in Wistar rat assessed as inhibition of carrageenan-induced hind paw edema volume at 10 mg/kg, po administered 60 mins before carrageenan challenge after 4 hrs relative to control. It is filed as functional. An outline of the steps: as §3
Series [19] relates to Rattus norvegicus. Kind of series: Antipyretic activity in Wistar rat assessed as change in LPS-induced rectal temperature at 10 mg/kg, po administered 30 mins before LPS challenge after 7 hrs. It is filed as functional. An outline of the steps: as §1
For series [20], the system named is Rattus norvegicus. Nature of the series: Antipyretic activity in Wistar rat assessed as change in LPS-induced rectal temperature at 10 mg/kg, po administered 30 mins before LPS challenge after 5 hrs. It is filed as functional. In short, it runs like this: as §1

Turning to `COc1ccc2c(c1)c(CC(=O)O)c(C)n2C(=O)c1ccc(Cl)cc1` [INDOMETHACIN], the Activity in series [1] was -0.11 °C; in series [6], -1.03 °C; in series [8], 0.22 °C; in series [10], -0.39 °C; in series [16], 0.35 °C; in [19], 0.55 °C. The Activity in [20] worked out at 0.3 °C. Moreover, the inhibition in vivo at 10 mg/kg in series [2] was determined as 37.5%; in series [3], 50%; in [4], 13.3%; in [5], 46.5%; in series [7] it was 43.9%; in [9], 58%. For the same compound, the inhibition in vivo at 10 mg/kg worked out at 51.5% in series [11]; 65.2% in series [12]; 5.68 g in series [13]; 48.1% in series [17]; 57.8% in [18]. Moreover, the results for the UI in series [14] and in [15] were 72 and 31.37, respectively.
